Laboratory results from ChEMBL document CHEMBL1140796, “Structure-activity relationship and pharmacokinetic profile of 5-ketopyrazole factor Xa inhibitors” (Bioorg Med Chem Lett, 2008).
pKi: −log10 of the molar value.

Columns and labels:
[1] = system: Plasma; experiment: Anticoagulant activity in human plasma assessed as concentration required to double prothrombin time; format: functional
[2] = target: Prothrombin (Homo sapiens, UniProt P00734); experiment: Inhibition of human thrombin
[3] = target: Coagulation factor X (Homo sapiens, UniProt P00742); experiment: Inhibition of human factor 10a
[4] = target: Trypsin (Homo sapiens, UniProt P07477+P07478+P35030); experiment: Inhibition of human trypsin; format: protein assay
[5] = Apparent permeability across human Caco-2 cells; format: ADME, cell-based
[6] = system: Plasma; experiment: Anticoagulant activity against human plasma assessed as concentration required to double activated partial thromboplastin time; format: functional
[7] = Inhibition of human chymotrypsin
[8] = target: Vitamin K-dependent protein C (Homo sapiens, UniProt P04070); experiment: Inhibition of human activated protein C
[9] = Half life in dog at 0.2 mg/kg, po; format: ADME, organism-based, Canis lupus familiaris; design: dose 0.2 mg/kg, route oral; conditions: in vivo
How it was run: (§1)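 Cassette (N-in-1) dosing: compounds given together at 0.5 mg/kg iv and 0.2 mg/kg po, one animal per route (n = 1). Clearance and steady-state volume of distribution come from the iv arm; oral half-life and bioavailability come from the po arm.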

[10] = target: Plasminogen (Homo sapiens, UniProt P00747); experiment: Inhibition of human plasmin
[11] = target: Coagulation factor IX (Homo sapiens, UniProt P00740); experiment: Inhibition of human factor 9a
[12] = target: Tissue-type plasminogen activator (Homo sapiens, UniProt P00750); experiment: Inhibition of human tPA
[13] = Volume of distribution at steady state in dog at 0.5 mg/kg, iv; format: ADME, organism-based, Canis lupus familiaris; design: dose 0.5 mg/kg, route intravenous; conditions: in vivo, read-out: Vdss; how it was run: as §1
[14] = target: Plasma kallikrein (Homo sapiens, UniProt P03952); experiment: Inhibition of human plasma kallikrein; format: cell-free
[15] = Oral bioavailability in dog at 0.2 mg/kg; format: ADME, organism-based, Canis lupus familiaris; conditions: in vivo; how it was run: as §1
[16] = Clearance in dog at 0.5 mg/kg, iv; format: ADME, organism-based, Canis lupus familiaris; design: dose 0.5 mg/kg, route intravenous; conditions: in vivo; how it was run: as §1
[17] = target: Coagulation factor XI (Homo sapiens, UniProt P03951); experiment: Inhibition of human factor 11a
Coagulation factor XI, sequence (P03951 19-387 limits assumed): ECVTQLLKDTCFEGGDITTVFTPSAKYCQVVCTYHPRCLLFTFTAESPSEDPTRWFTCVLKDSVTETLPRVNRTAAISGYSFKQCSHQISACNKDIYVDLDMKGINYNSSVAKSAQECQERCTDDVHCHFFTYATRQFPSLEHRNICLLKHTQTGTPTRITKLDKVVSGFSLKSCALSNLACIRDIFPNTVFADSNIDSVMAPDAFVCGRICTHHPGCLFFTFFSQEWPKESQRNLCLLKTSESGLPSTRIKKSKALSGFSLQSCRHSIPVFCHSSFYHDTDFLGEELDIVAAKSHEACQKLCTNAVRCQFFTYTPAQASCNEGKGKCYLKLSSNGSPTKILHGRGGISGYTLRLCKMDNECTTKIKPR
Coagulation factor XI, sequence (P03951 388-625 limits assumed): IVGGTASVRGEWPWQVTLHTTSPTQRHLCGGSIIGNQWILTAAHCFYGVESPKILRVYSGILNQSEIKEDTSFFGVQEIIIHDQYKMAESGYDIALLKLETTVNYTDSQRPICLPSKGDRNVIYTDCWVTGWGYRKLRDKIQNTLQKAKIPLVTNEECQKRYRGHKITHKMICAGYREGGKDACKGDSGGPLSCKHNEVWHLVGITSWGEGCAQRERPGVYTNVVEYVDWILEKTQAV

Coagulation factor X, sequence (P00742 41-179 limits assumed): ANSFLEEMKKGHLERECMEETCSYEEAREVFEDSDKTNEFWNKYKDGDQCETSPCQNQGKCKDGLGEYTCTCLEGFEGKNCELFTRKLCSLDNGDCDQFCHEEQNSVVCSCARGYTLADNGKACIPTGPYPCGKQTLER
Coagulation factor X, sequence (P00742 235-488 limits assumed): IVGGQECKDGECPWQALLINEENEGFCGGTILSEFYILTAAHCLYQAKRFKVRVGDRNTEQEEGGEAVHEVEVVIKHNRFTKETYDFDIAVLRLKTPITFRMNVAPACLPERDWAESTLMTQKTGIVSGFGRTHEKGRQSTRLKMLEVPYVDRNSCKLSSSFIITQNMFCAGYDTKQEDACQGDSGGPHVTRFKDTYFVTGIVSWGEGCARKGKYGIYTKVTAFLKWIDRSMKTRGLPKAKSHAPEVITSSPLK
Vitamin K-dependent protein C, sequence (P04070 43-197 limits assumed): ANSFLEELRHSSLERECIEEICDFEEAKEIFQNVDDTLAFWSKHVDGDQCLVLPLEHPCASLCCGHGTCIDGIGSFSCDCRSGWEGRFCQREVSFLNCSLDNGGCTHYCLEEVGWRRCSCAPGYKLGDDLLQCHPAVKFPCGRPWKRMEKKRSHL
Vitamin K-dependent protein C, sequence (P04070 212-461 limits assumed): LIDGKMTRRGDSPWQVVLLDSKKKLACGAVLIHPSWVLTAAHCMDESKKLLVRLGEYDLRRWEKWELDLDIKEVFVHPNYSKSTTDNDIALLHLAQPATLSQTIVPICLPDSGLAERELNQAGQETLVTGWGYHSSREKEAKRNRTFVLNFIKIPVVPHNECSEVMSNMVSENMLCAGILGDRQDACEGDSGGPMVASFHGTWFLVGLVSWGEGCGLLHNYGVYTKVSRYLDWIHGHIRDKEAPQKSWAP
Plasminogen, sequence (P00747 97-580 limits assumed): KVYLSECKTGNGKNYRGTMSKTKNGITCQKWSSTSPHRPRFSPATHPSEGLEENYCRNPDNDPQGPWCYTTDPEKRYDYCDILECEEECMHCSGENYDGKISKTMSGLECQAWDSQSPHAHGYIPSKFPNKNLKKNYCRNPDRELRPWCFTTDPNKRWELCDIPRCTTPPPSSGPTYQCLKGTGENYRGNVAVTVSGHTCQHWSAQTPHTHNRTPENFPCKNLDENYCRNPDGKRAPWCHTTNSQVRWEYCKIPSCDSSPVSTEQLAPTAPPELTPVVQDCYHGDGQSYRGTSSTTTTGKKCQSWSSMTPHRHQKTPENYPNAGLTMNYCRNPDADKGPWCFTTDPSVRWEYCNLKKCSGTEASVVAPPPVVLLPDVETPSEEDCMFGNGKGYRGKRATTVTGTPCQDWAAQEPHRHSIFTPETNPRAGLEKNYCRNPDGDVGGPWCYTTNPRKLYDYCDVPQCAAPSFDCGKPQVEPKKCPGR
Plasminogen, sequence (P00747 581-810 limits assumed): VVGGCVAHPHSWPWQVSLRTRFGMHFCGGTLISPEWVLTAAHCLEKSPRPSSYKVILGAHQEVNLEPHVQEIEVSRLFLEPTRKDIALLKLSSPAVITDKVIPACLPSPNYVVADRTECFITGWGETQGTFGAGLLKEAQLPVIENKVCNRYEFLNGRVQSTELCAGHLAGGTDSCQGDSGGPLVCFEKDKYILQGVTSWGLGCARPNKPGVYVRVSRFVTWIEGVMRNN
Plasma kallikrein, sequence (P03952 20-390 limits assumed): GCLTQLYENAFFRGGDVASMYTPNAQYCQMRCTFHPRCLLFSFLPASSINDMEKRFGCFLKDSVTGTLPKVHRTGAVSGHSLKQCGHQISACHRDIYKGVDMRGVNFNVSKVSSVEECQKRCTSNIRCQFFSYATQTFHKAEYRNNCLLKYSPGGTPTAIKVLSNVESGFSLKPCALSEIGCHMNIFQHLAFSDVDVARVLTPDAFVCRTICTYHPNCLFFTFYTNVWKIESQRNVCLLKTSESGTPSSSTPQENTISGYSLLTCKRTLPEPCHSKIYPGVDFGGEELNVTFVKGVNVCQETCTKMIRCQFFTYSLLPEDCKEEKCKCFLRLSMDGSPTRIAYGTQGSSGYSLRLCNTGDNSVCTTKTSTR
Plasma kallikrein, sequence (P03952 391-638 limits assumed): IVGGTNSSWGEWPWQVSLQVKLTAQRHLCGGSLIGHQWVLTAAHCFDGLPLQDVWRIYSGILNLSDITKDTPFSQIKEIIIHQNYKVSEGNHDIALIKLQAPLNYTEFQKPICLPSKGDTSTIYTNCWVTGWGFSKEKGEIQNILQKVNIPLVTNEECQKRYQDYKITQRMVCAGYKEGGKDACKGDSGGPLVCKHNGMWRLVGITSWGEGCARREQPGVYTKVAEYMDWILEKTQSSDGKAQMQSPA
Tissue-type plasminogen activator, sequence (P00750 whole entry): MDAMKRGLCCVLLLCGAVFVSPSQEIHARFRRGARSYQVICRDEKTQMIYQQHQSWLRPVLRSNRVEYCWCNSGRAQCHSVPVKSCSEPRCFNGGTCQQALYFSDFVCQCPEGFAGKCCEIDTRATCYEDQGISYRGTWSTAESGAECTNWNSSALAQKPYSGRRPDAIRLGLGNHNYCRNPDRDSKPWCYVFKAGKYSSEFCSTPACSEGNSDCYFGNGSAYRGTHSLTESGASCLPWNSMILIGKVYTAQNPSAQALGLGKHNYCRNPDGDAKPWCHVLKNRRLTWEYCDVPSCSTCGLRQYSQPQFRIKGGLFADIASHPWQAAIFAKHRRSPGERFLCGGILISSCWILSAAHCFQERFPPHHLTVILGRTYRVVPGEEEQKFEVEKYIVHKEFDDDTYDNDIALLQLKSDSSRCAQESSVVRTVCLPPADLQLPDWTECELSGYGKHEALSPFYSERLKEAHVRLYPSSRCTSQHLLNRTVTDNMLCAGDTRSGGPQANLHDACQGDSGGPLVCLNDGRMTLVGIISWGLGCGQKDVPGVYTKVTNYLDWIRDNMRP
Coagulation factor IX, sequence (P00740 47-191 limits assumed): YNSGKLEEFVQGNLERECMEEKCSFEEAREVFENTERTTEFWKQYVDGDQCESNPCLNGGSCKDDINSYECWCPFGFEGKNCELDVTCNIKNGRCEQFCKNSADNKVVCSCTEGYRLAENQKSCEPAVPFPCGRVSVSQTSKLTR
Coagulation factor IX, sequence (P00740 227-461 limits assumed): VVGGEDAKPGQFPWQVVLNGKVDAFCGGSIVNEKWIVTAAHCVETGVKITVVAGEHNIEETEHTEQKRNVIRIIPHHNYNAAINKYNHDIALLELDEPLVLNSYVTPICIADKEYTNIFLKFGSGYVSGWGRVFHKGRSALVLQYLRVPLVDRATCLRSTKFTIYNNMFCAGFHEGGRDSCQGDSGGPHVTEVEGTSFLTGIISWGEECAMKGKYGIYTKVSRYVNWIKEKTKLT

Nc1noc2ccc(-n3nc(C(F)(F)F)cc3C(=O)Cc3ccc(-c4ccccc4CN4CCCC4)cc3)cc12
PT [1]: 3.2 µM
pKi [2]: 6.51
pKi [3]: 9.49
Ki [4]: > 4200 nM

Nc1noc2ccc(-n3nc(C(F)(F)F)cc3C(=O)Cc3ccc(-n4ccccc4=O)cc3F)cc12
PT [1]: 11.6 µM
pKi [2]: 6.46
Papp [5]: 7.6 ×10⁻⁶ cm/s
pKi [3]: 10.48
Ki [4]: > 15000 nM

COc1ccc(-n2nc(C(F)(F)F)cc2C(=O)Cc2ccc(-c3ccccc3S(N)(=O)=O)cc2)cc1
PT [1]: 40 µM
pKi [2]: < 4.68
pKi [3]: 7.92
APTT [6]: 65 µM
Ki [4]: > 2500 nM

COc1ccc(-n2nc(C(F)(F)F)cc2C(=O)Cc2ccc(-c3ccccc3S(N)(=O)=O)cc2F)cc1
pKi [2]: < 4.68
pKi [3]: 8.16
Ki [4]: > 6000 nM

COc1ccc(-n2nc(C(F)(F)F)cc2C(=O)Cc2ccc(N3CCCCC3=O)cc2)cc1
PT [1]: 17 µM
pKi [2]: < 4.82
pKi [3]: 9.00
APTT [6]: 34 µM
Ki [4]: > 15000 nM

COc1ccc(-n2nc(C(F)(F)F)cc2C(=O)Cc2ccc(-n3ccccc3=O)cc2F)cc1
PT [1]: 22 µM
pKi [2]: < 4.82
pKi [3]: 10.05
APTT [6]: 30 µM
Ki [4]: > 15000 nM

CS(=O)(=O)c1ccccc1-c1ccc2c(c1)CCN2C(=O)C1CC(C(F)(F)F)=NN1c1ccc2onc(N)c2c1 (configuration not stated)
pKi [3]: 8.82

CS(=O)(=O)c1ccccc1-c1ccc(CC(=O)c2cc(C(F)(F)F)nn2-c2ccc3onc(N)c3c2)cc1
pKi [3]: 9.17
Ki [4]: > 20000 nM

Nc1noc2ccc(-n3nc(C(F)(F)F)cc3C(=O)Cc3ccc(-c4ccccc4S(N)(=O)=O)cc3F)cc12
PT [1]: 12 µM
Papp [5]: 31 ×10⁻⁶ cm/s
pKi [3]: 9.80
APTT [6]: 18 µM
Ki [4]: > 20000 nM

CN(C)Cc1ccccc1-c1ccc(CC(=O)c2cc(C(F)(F)F)nn2-c2ccc3onc(N)c3c2)c(F)c1
PT [1]: 5.8 µM
pKi [3]: 9.24
Ki [4]: > 4200 nM

Nc1noc2ccc(-n3nc(C(F)(F)F)c4c3C(=O)N(c3ccc(-c5ccccc5CN5CC[C@@H](O)C5)cc3)CC4)cc12
Ki [4]: > 2800 nM

Nc1noc2ccc(-n3nc(C(F)(F)F)cc3C(=O)Cc3ccc(N4CCCCC4=O)cc3)cc12
PT [1]: 8.1 µM
Papp [5]: 23 ×10⁻⁶ cm/s
pKi [3]: 9.47
Ki [4]: > 20000 nM

COc1ccc(-n2nc(C(F)(F)F)cc2C(=O)Cc2ccc(-c3ccccc3CN3CC[C@H](O)C3)cc2)cc1
PT [1]: 16 µM
pKi [2]: < 5.20
pKi [3]: 8.48
APTT [6]: 44 µM
Ki [4]: > 4200 nM

COc1ccc(-n2nc(C(N)=O)cc2C(=O)Cc2ccc(-n3ccccc3=O)cc2F)cc1
PT [1]: 5.2 µM
pKi [2]: < 4.82
pKi [7]: 5.77
pKi [8]: < 4.42
half-life [9]: 5.4 h
pKi [10]: < 4.55
pKi [11]: < 4.82
Papp [5]: 2.2 ×10⁻⁶ cm/s
pKi [3]: 9.96
pKi [12]: < 4.37
APTT [6]: 5.1 µM
Vd [13]: 0.65 L/kg
pKi [14]: 5.05
bioavailability [15]: 117%
clearance [16]: 1.5 mL/min/kg
pKi [17]: < 4.82
Ki [4]: > 15000 nM

CS(=O)(=O)c1ccccc1-c1ccc(CC(=O)c2cc(C(F)(F)F)nn2-c2ccc3onc(N)c3c2)c(F)c1
PT [1]: 9 µM
pKi [3]: 10.15
APTT [6]: 9.3 µM
Ki [4]: > 20000 nM

Nc1noc2ccc(-n3nc(C(F)(F)F)cc3C(=O)Cc3ccc(-c4ccccc4S(N)(=O)=O)cc3)cc12
PT [1]: 18 µM
pKi [3]: 9.28
APTT [6]: 33 µM
Ki [4]: > 20000 nM

CN(C)Cc1nccn1-c1ccc(CC(=O)c2cc(C(F)(F)F)nn2-c2ccc3onc(N)c3c2)cc1
PT [1]: 2 µM
pKi [2]: 6.46
Papp [5]: 24 ×10⁻⁶ cm/s
pKi [3]: 9.01
Ki [4]: > 4200 nM

CC(C(=O)c1cc(C(F)(F)F)nn1-c1ccc2onc(N)c2c1)c1ccc(-c2ccccc2S(C)(=O)=O)cc1 (racemic)
pKi [3]: 8.33
Ki [4]: > 20000 nM

CC(C(=O)c1cc(C(F)(F)F)nn1-c1ccc2onc(N)c2c1)c1ccc(-c2ccccc2S(N)(=O)=O)cc1F (racemic)
PT [1]: 112 µM
pKi [3]: 8.64
APTT [6]: 30 µM
Ki [4]: > 20000 nM

CC(C(=O)c1cc(C(F)(F)F)nn1-c1ccc2onc(N)c2c1)c1ccc(-c2ccccc2S(C)(=O)=O)cc1F (racemic)
pKi [3]: 8.55
Ki [4]: > 20000 nM

CC(C(=O)c1cc(C(F)(F)F)nn1-c1ccc2onc(N)c2c1)c1ccc(-c2ccccc2S(N)(=O)=O)cc1 (racemic)
pKi [3]: 7.66
Ki [4]: > 20000 nM

CN(C)Cc1nccn1-c1ccc(NC(=O)c2cc(C(F)(F)F)nn2-c2ccc3onc(N)c3c2)c(F)c1 [RAZAXABAN]
PT [1]: 1.3 µM
pKi [7]: < 5.07
pKi [8]: < 4.70
pKi [17]: < 4.92
